ChEMBL document CHEMBL2203085, “Modification of a promiscuous inhibitor shifts the inhibition from γ-secretase to FLT-3” (Bioorg Med Chem Lett, 2012)
pIC50: −log10 of the molar value. One block for each molecule: values may come before it.

Assays:
Gamma-secretase = test: Inhibition of gamma secretase in human H4 cells expressing APP695 assessed as inhibition of Abeta42 production after 20 to 24 hrs by liquid phase electrochemiluminescence assay; format: cell-based
Method in brief: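 Aβ42 generation in H4 APP#9 cells was quantified by a previously described liquid-phase electrochemiluminescence (LPECL) assay of the Aβ42 isoform as the read-out of γ-secretase inhibition.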

H4 [1] = test: Cytotoxicity against human H4 cells at 40 uM; format: cell-based; settings: h4, 40 µM
Method in brief: (§1)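 H4 APP#9 cells were used for cell-based toxicity testing, and toxicity was scored as yes or no at each concentration tested.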

H4 [2] = test: Cytotoxicity against human H4 cells at 80 uM; format: cell-based; settings: h4, 80 µM; method in brief: as §1
[3] = target: Serine/threonine-protein kinase Sgk1 (Homo sapiens) (UniProt O00141); test: Inhibition of human recombinant SGK1 using Ulight-RRRSLLE as substrate assessed as residual activity at 1 uM after 30 mins relative to staurosporine
Method in brief: (§2)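 Part of a 50-kinase panel screen at a single concentration. Residual activity is given as percent of control specific activity, calculated as (measured specific activity/control specific activity) × 100, with staurosporine as the control. The kinase-specific details are in the supplementary data.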

[4] = target: Fibroblast growth factor receptor 2 (Homo sapiens) (UniProt P21802); test: Inhibition of human recombinant FGFR2 using Ulight-CAGAGAIETDKEYYTVKD as substrate assessed as residual activity at 1 uM after 15 mins relative to staurosporine; method in brief: as §2
[5] = target: Serine/threonine-protein kinase Nek2 (Homo sapiens) (UniProt P51955); test: Inhibition of human recombinant NEK2 expressed in insect cells using Ulight-FLGFTYVAP as substrate assessed as residual activity at 1 uM after 60 mins relative to staurosporine; method in brief: as §2
Chain of Serine/threonine-protein kinase Nek2 (Homo sapiens) (P51955 whole entry): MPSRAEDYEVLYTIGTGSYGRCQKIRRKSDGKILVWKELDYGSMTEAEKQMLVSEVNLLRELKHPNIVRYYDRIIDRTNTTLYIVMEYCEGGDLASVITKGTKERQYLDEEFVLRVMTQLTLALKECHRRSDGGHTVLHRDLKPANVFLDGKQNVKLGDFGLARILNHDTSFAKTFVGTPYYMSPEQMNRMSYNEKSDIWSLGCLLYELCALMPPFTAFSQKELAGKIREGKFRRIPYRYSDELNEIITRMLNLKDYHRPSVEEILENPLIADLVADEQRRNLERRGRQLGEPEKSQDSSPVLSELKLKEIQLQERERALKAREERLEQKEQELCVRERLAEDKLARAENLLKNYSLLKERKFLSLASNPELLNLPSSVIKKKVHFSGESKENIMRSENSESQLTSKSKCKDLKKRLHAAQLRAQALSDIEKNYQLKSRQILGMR

[6] = target: Dual specificity mitogen-activated protein kinase kinase 6 (Homo sapiens) (UniProt P52564); test: Inhibition of human recombinant MKK6 using inactive p38alpha as substrate assessed as residual activity at 1 uM after 10 mins relative to staurosporine; method in brief: as §2
Danio rerio = species on record: Danio rerio; test: Toxicity against zebra fish embryo assessed as developmental delay at 20 uM incubated from 4 hrs to 48 hrs post fertilization by microscopic analysis; format: organism-based; settings: zebrafish, in vivo
Method in brief: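 Zebrafish embryos were collected and kept in E2 medium at 28 °C. Compound was added at 4–5 hpf at 5 or 20 µM alongside untreated controls. Phenotypes were compared with controls at 48 hpf.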

[7] = target: RAC-alpha serine/threonine-protein kinase (Homo sapiens) (UniProt P31749); test: Inhibition of human recombinant AKT1 expressed in insect cells using CKRREILSRRPSYRK as substrate assessed as residual activity at 1 uM after 60 mins relative to staurosporine; method in brief: as §2
Chain of RAC-alpha serine/threonine-protein kinase (Homo sapiens) (P31749 whole entry): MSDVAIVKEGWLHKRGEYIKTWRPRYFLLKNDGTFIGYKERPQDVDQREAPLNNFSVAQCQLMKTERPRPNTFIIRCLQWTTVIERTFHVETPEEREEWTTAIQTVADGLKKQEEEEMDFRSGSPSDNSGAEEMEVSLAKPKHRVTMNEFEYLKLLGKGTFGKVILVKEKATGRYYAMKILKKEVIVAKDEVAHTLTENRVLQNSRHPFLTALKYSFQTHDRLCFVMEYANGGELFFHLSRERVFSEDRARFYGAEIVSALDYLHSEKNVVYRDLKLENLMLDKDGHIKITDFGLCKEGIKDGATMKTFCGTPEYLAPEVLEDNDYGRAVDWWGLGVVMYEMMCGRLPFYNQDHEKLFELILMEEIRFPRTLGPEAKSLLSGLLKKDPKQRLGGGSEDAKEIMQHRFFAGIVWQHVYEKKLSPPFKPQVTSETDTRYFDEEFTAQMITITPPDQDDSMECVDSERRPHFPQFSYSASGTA

[8] = target: Epidermal growth factor receptor (Homo sapiens) (UniProt P00533); test: Inhibition of human recombinant EGFR expressed in insect cells using Ulight-CAGAGAIETDKEYYTVKD as substrate assessed as residual activity at 1 uM after 15 mins relative to staurosporine; method in brief: as §2
[9] = target: Serine/threonine-protein kinase PLK1 (Homo sapiens) (UniProt P53350); test: Inhibition of human recombinant PLK1 using Ulight-FLGFTYVAP as substrate assessed as residual activity at 1 uM after 60 mins relative to staurosporine; method in brief: as §2
[10] = target: Glycogen synthase kinase-3 alpha (Homo sapiens) (UniProt P49840); test: Inhibition of human recombinant GSK3alpha using Ulight-CFFKNIVTPRTPPPSQGK-amide as substrate assessed as residual activity at 1 uM after 60 mins relative to staurosporine; method in brief: as §2
Chain of Glycogen synthase kinase-3 alpha (Homo sapiens) (P49840 2-483 limits assumed): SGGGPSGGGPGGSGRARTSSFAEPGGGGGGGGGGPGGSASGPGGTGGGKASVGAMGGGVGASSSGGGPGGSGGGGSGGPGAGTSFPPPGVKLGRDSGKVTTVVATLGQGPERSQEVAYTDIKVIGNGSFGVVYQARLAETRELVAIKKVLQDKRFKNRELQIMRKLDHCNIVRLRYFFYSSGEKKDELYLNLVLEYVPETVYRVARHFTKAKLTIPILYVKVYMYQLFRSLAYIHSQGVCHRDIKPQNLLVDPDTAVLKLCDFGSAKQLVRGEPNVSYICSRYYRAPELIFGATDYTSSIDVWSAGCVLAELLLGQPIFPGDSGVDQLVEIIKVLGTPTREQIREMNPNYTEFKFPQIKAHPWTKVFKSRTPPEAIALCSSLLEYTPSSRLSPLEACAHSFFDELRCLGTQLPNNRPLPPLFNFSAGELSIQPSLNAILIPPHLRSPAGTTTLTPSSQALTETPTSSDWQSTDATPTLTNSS

[11] = target: Cyclin-dependent kinase 2/cyclin A (Homo sapiens) (UniProt P24941+P20248+P78396); test: Inhibition of human recombinant CDK2/cyclin A using Ulight-CFFKNIVTPRTPPPSQGK-amide as substrate assessed as residual activity at 1 uM after 30 mins relative to staurosporine; format: protein-complex assay; method in brief: as §2
[12] = target: Serine/threonine-protein kinase Chk1 (Homo sapiens) (UniProt O14757); test: Inhibition of human recombinant CHK1 expressed in insect cells using CKRREILSRRPSYRK as substrate assessed as residual activity at 1 uM after 30 mins relative to staurosporine; method in brief: as §2
Chain of Serine/threonine-protein kinase Chk1 (Homo sapiens) (O14757 whole entry): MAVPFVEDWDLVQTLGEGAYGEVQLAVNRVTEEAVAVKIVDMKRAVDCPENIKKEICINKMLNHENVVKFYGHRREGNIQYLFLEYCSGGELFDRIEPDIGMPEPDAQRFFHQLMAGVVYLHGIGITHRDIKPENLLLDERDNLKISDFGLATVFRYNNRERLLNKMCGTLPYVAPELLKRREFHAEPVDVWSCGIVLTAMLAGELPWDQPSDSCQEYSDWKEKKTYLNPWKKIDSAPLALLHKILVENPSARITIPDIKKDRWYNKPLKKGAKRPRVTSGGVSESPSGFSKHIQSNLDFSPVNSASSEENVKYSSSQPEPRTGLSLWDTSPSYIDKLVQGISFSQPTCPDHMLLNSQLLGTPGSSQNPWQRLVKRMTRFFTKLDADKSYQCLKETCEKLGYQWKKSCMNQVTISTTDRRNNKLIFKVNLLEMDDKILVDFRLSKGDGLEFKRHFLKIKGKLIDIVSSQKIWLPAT

[13] = target: Serine/threonine-protein kinase 26 (Homo sapiens) (UniProt Q9P289); test: Inhibition of human recombinant MST4 using Ulight-TM- PKC as substrate assessed as residual activity at 1 uM after 30 mins relative to staurosporine; method in brief: as §2
[14] = target: Serine/threonine-protein kinase PAK 4 (Homo sapiens) (UniProt O96013); test: Inhibition of human recombinant PAK4 expressed in insect cells using Ulight-RRRSLLE as substrate assessed as residual activity at 1 uM after 30 mins relative to staurosporine; method in brief: as §2
[15] = target: Ephrin type-B receptor 4 (Homo sapiens) (UniProt P54760); test: Inhibition of human recombinant EPHB4 expressed in insect cells using Ulight-TK peptide as substrate assessed as residual activity at 1 uM after 90 mins relative to staurosporine; method in brief: as §2
Chain of Ephrin type-B receptor 4 (Homo sapiens) (P54760 whole entry): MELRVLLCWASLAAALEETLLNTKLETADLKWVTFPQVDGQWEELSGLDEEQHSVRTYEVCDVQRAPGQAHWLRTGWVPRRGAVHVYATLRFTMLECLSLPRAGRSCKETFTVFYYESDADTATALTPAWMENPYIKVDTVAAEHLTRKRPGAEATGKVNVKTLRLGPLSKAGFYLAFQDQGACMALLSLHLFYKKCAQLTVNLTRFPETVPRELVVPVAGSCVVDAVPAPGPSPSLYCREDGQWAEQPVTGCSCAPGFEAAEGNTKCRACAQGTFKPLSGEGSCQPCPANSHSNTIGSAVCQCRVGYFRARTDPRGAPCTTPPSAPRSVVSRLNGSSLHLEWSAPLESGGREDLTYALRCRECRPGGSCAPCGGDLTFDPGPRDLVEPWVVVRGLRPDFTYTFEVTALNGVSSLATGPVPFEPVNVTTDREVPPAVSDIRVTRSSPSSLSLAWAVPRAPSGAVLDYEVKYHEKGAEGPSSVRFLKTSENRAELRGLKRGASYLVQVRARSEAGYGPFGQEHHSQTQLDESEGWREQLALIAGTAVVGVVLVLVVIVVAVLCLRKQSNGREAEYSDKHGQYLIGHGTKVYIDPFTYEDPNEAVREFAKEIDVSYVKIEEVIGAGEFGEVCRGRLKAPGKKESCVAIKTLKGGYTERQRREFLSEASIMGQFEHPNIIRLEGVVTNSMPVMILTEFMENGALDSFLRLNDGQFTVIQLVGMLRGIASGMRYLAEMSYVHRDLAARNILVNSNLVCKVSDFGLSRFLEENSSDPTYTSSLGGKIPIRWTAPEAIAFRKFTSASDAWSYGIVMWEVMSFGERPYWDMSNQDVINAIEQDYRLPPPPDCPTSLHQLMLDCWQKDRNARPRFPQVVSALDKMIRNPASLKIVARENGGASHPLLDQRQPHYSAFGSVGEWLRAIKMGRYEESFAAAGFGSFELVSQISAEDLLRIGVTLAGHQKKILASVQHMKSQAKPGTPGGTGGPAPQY

Homo sapiens = species on record: Homo sapiens; test: Inhibition of human recombinant PKA expressed in Escherichia coli using Ulight-RRRSLLE as substrate assessed as residual activity at 1 uM after 10 mins relative to staurosporine; method in brief: as §2
[16] = target: Receptor-type tyrosine-protein kinase FLT3 (Homo sapiens) (UniProt P36888); test: Inhibition of human recombinant FLT3 expressed in insect cells using Ulight-CAGAGAIETDKEYYTVKD as substrate assessed as residual activity at 1 uM after 90 mins relative to staurosporine; method in brief: as §2
[17] = target: Protein kinase C beta type (Homo sapiens) (UniProt P05771); test: Inhibition of human recombinant PKCbeta2 using CKRREILSRRPSYRK as substrate assessed as residual activity at 1 uM after 15 mins relative to staurosporine; method in brief: as §2
[18] = target: Hepatocyte growth factor receptor (Homo sapiens) (UniProt P08581); test: Inhibition of human recombinant cMET expressed in insect cells using Ulight-CAGAGAIETDKEYYTVKD as substrate assessed as residual activity at 1 uM after 60 mins relative to staurosporine
Method in brief: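 Single-point kinase-panel screen at 1 µM test concentration. Specific activity was measured and expressed as percent of the staurosporine control, calculated as (measured specific activity / control specific activity) × 100.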

[19] = target: Inhibitor of nuclear factor kappa-B kinase subunit alpha (Homo sapiens) (UniProt O15111); test: Inhibition of human recombinant IKKalpha expressed in Sf21 cells using + Ulight-IkappaB-alpha as substrate assessed as residual activity at 1 uM after 30 mins relative to staurosporine; method in brief: as §2
[20] = target: Glycogen synthase kinase-3 beta (Homo sapiens) (UniProt P49841); test: Inhibition of human recombinant GSK3beta using Ulight-CFFKNIVTPRTPPPSQGK-amide as substrate assessed as residual activity at 1 uM after 90 mins relative to staurosporine; method in brief: as §2
[21] = target: Tyrosine-protein kinase JAK3 (Homo sapiens) (UniProt P52333); test: Inhibition of human recombinant JAK3 using Ulight-CAGAGAIETDKEYYTVKD as substrate assessed as residual activity at 1 uM after 60 mins relative to staurosporine; method in brief: as §2
Chain of Tyrosine-protein kinase JAK3 (Homo sapiens) (P52333 whole entry): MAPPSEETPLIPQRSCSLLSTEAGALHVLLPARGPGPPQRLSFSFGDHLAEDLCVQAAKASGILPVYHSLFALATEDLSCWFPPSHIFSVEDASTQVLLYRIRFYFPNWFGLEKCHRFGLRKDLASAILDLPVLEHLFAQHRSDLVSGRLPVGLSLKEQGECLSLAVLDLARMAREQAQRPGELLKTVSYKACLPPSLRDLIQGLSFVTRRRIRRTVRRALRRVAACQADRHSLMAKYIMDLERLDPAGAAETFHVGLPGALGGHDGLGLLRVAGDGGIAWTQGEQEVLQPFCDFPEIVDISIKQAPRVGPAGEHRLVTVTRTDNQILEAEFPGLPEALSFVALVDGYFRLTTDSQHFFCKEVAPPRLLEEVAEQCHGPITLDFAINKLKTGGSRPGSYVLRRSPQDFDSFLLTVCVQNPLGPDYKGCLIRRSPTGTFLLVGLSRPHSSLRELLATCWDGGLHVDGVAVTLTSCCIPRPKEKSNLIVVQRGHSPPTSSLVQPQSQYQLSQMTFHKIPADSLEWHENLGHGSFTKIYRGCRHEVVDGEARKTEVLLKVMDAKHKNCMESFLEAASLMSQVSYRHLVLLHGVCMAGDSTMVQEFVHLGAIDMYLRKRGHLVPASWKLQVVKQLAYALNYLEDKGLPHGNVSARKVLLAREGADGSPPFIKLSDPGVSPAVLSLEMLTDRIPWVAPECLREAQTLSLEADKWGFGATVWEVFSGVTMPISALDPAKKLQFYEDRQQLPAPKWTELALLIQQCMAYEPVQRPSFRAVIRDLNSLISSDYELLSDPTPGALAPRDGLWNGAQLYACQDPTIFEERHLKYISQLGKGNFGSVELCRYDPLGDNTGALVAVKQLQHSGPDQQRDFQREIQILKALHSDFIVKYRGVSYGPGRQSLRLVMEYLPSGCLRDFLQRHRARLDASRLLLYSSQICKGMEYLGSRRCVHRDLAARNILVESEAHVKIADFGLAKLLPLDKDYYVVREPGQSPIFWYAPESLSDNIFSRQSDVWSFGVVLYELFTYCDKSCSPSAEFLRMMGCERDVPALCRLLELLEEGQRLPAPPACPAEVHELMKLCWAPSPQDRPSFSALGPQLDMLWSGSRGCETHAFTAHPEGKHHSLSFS

[22] = target: Aurora kinase A (Homo sapiens) (UniProt O14965); test: Inhibition of human recombinant Aurora A expressed in Sf21 cells using Ulight-RRRSLLE as substrate assessed as residual activity at 1 uM after 15 mins relative to staurosporine; method in brief: as §2
H4 [23] = test: Selectivity ratio of IC50 for gamma secretase in human H4 cells to IC50 for human recombinant FLT3; format: cell-based
[24] = target: Fibroblast growth factor receptor 3 (Homo sapiens) (UniProt P22607); test: Inhibition of human recombinant FGFR3 using Ulight-CAGAGAIETDKEYYTVKD as substrate assessed as residual activity at 1 uM after 90 mins relative to staurosporine; method in brief: as §2
Chain of Fibroblast growth factor receptor 3 (Homo sapiens) (P22607 23-806 limits assumed): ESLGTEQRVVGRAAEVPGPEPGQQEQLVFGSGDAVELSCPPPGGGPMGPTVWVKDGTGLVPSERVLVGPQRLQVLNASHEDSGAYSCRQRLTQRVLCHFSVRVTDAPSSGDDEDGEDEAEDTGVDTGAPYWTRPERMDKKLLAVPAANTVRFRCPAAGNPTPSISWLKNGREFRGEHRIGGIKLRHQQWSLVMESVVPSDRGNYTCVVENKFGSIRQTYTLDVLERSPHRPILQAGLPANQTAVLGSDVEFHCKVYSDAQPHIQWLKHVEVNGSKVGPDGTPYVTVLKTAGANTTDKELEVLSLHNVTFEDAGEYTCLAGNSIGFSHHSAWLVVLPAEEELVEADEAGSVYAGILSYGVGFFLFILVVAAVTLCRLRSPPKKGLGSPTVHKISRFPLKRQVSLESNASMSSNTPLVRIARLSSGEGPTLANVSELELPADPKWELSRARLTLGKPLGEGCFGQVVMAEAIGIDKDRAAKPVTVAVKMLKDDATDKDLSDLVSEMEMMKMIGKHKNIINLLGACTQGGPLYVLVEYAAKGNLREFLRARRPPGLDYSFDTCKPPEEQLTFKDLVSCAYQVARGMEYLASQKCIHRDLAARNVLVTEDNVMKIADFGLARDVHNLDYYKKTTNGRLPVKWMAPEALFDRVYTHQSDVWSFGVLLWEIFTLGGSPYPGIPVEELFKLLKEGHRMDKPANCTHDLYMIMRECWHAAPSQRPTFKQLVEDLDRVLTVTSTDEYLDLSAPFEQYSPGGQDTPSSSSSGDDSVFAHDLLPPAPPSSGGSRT

[25] = target: 3-phosphoinositide-dependent protein kinase 1 (Homo sapiens) (UniProt O15530); test: Inhibition of human recombinant PDK1 expressed in insect cells using Ulight-FLGFTYVAP as substrate assessed as residual activity at 1 uM after 90 mins relative to staurosporine; method in brief: as §2
[26] = target: Serine/threonine-protein kinase MARK1 (Homo sapiens) (UniProt Q9P0L2); test: Inhibition of human recombinant MARK1 using Ulight-RRRSLLE as substrate assessed as residual activity at 1 uM after 30 mins relative to staurosporine; method in brief: as §2
[27] = target: Mitogen-activated protein kinase 1 (Homo sapiens) (UniProt P28482); test: Inhibition of human recombinant ERK2 expressed in Escherichia coli using Ulight-CFFKNIVTPRTPPPSQGK-amide as substrate assessed as residual activity at 1 uM after 15 mins relative to staurosporine; method in brief: as §2
H4 [28] = test: Cytotoxicity against human H4 cells at 20 uM; format: cell-based; settings: h4, 20 µM; method in brief: as §1
H4 [29] = test: Cytotoxicity against human H4 cells at 160 uM; format: cell-based; settings: h4, 160 µM; method in brief: as §1
H4 [30] = test: Cytotoxicity against human H4 cells at 10 uM; format: cell-based; settings: h4, 10 µM; method in brief: as §1

SMILES: COC(=O)c1ccc(COc2ccc(/C=C3\C(=O)Nc4ccc(Cl)cc43)cc2)cc1
pIC50 (Gamma-secretase): 4.41
Activity (H4 [1]): Non-toxic

SMILES: O=C1Nc2ccc(Cl)cc2/C1=C/c1ccc(OCCCc2nnn[nH]2)cc1
pIC50 (Gamma-secretase): 4.75
Activity (H4 [1]): Toxic

SMILES: Cn1c2ccccc2c2cc(/C=C3\C(=O)Nc4ccccc43)ccc21
pIC50 (Gamma-secretase): 4.56
Activity (H4 [2]): Toxic

SMILES: CCN(CC)CCOc1ccc(/C=C2\C(=O)Nc3ccc(Cl)cc32)cc1
Activity [3]: 96%
pIC50 (Gamma-secretase): 4.75
Activity [4]: 100%
Activity [5]: 107%
Activity [6]: 101%
Activity (Danio rerio): Toxic
Activity [7]: 101%
Activity [8]: 102%
Activity [9]: 100%
Activity [10]: 104%
Activity [11]: 93.5%
Activity [12]: 95.8%
Activity [13]: 104%
Activity [14]: 101%
Activity [15]: 102%
Activity (Homo sapiens): 98.7%
Activity [16]: 14.7%
Activity [17]: 99.4%
Activity [18]: 97.2%
Activity [19]: 104%
Activity [20]: 97%
Activity [21]: 67.3%
Activity [22]: 99.6%
Ratio IC50 (H4 [23]): 1000
Activity [24]: 92.9%
Activity [25]: 107%
Activity [26]: 99.6%
Activity [27]: 101%

SMILES: CN(C)c1ccc(/N=N/c2ccc(/C=C3\C(=O)Nc4ccccc43)cc2)cc1
pIC50 (Gamma-secretase): < 4.10
Activity (H4 [2]): Non-toxic

SMILES: O=C1Nc2ccc(Cl)cc2/C1=C/c1ccc(O)cc1
pIC50 (Gamma-secretase): 4.32
Activity (H4 [1]): Non-toxic

SMILES: CCCCOc1ccc(/C=C2\C(=O)Nc3ccc(Cl)cc32)cc1
pIC50 (Gamma-secretase): < 4.40
Activity (H4 [1]): Non-toxic

SMILES: Cn1c2ccccc2c2cc(/C=C3\C(=O)Nc4ccc(Cl)cc43)ccc21
pIC50 (Gamma-secretase): 4.70
Activity (H4 [2]): Non-toxic

SMILES: COc1cc(/C=C2\C(=O)Nc3ccc(Cl)cc32)ccc1OCCCC#N
pIC50 (Gamma-secretase): < 3.80
Activity (H4 [29]): Non-toxic

SMILES: N#Cc1cccc(COc2ccc(/C=C3\C(=O)Nc4ccc(Cl)cc43)cc2)c1
pIC50 (Gamma-secretase): < 4.40
Activity (H4 [1]): Non-toxic

SMILES: N#CCCCOc1ccc(/C=C2\C(=O)Nc3ccc(Cl)cc32)cc1
pIC50 (Gamma-secretase): < 4.40
Activity (H4 [1]): Toxic

SMILES: COc1ccc(/C=C2\C(=O)Nc3ccc(Cl)cc32)cc1
pIC50 (Gamma-secretase): < 4.40
Activity (H4 [1]): Non-toxic

SMILES: N#Cc1ccc(COc2ccc(/C=C3\C(=O)Nc4ccc(Cl)cc43)cc2)cc1
pIC50 (Gamma-secretase): 4.56
Activity (H4 [1]): Non-toxic

Stronger by pIC50 (Gamma-secretase), values ahead:

pIC50 (Gamma-secretase): 4.82
SMILES: O=C1Nc2ccc(Cl)cc2/C1=C/c1cc(Br)c(O)c(Br)c1
Activity (H4 [1]): Non-toxic

pIC50 (Gamma-secretase): 4.94
SMILES: CCN(CC)CCOc1ccc(/C=C2\C(=O)Nc3ccc(Cl)cc32)cc1OC
Activity (H4 [1]): Toxic

pIC50 (Gamma-secretase): 4.94
SMILES: COc1cc(/C=C2\C(=O)Nc3ccc(Cl)cc32)ccc1OCCN(C)C
Activity (H4 [1]): Toxic

pIC50 (Gamma-secretase): 4.95
SMILES: O=C1Nc2ccc(Cl)cc2/C1=C/c1ccc(OCCN2CCOCC2)cc1
Activity (H4 [1]): Non-toxic

pIC50 (Gamma-secretase): 5.00
SMILES: COc1cc(OCCN(C)C)ccc1/C=C1\C(=O)Nc2ccc(Cl)cc21
Activity (H4 [1]): Non-toxic

pIC50 (Gamma-secretase): 5.12
SMILES: CN(C)CCOc1ccc(/C=C2\C(=O)Nc3ccc(Cl)cc32)cc1
Activity (H4 [1]): Non-toxic

pIC50 (Gamma-secretase): 5.14
SMILES: COc1cc(/C=C2\C(=O)Nc3ccc(Cl)cc32)ccc1S(C)(=O)=O
Activity (H4 [28]): Toxic

pIC50 (Gamma-secretase): 5.17
SMILES: COc1cc(/C=C2\C(=O)Nc3ccc(Cl)cc32)ccc1-n1cnc(C)c1
Activity (H4 [2]): Toxic

pIC50 (Gamma-secretase): 5.27
SMILES: Cc1cn(-c2ccc(Oc3ccc(/C=C4\C(=O)Nc5ccc(Cl)cc54)cc3)cc2)cn1
Activity (H4 [30]): Toxic

pIC50 (Gamma-secretase): 5.33
SMILES: O=C1Nc2ccc(Cl)cc2/C1=C/c1ccc(OCCCCl)cc1
Activity (H4 [1]): Toxic
